Data set [1] deals with MDA-MB-231. The data set is described as follows: Cytotoxic activity against human MDA-MB-231 cells assessed as inhibition of cell proliferation incubated for 72 hrs by MTT assay. The data set is classed as functional, cell-based. Summed up:
(§1)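 MTT cell survival assay. IC50 is the concentration that inhibits tumour cell proliferation by 50%, read from cell survival curves. Values are given as mean ± SD of three independent experiments.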
Background: Tetrazolium assays rely on reduction of a dye to a coloured formazan, in cell work by metabolically active cells.

A short description of data set [2]: Cytotoxic activity against human MCF10A cells assessed as inhibition of cell proliferation incubated for 72 hrs by MTT assay. The data set is classed as cell-based. The settings on record: mcf-10a. In outline: as §1
The subject of data set [3] is Mus musculus. The data set is described as follows: Toxic diuretic effect in 12 hrs fasted CD1 mouse assessed as increase in urine output at 10 mg/kg, ip measured 0 to 6 hrs post dose relative to untreated control. The data set is classed as toxicity, organism-based. The settings on record: in vivo. In outline:
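Female CD-1 mice fasted 12 h, then given compound IP at 10 mg/kg in PEG/EtOH/H2O (54:14:32). Vehicle control group included. Mice were housed singly in metabolic cages with free access to water. Voided urine was collected in graduated tubes under the cages over 0–6 h and 6–24 h after injection.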

Data set [4] is described as follows: Cytotoxic activity against human H1299 cells assessed as inhibition of cell proliferation incubated for 72 hrs by MTT assay. The data set is classed as functional, cell-based. The settings on record: NCI-H1299, 72 h. In outline: as §1
Data set [5] can be described thus: Cytotoxic activity against human GBM10 cells assessed as inhibition of cell proliferation incubated for 72 hrs by MTT assay. The conditions noted are these: GBM10, 72 h. The data set is classed as functional, cell-based. Summed up: as §1
Data set [6] is described as follows: Cytotoxic activity against human SF188 cells assessed as inhibition of cell proliferation incubated for 72 hrs by MTT assay. The data set is classed as functional, cell-based. The conditions noted are these: SF-188, 72 h. Summed up: as §1
A short description of data set [7]: Cytotoxic activity against human SKBR3 cells assessed as inhibition of cell proliferation incubated for 72 hrs by MTT assay. The data set is classed as functional, cell-based. The conditions noted are these: SK-BR-3, 72 h. In outline: as §1
The test system of data set [8] is MDA-MB-468. As to the kind of experiment: Cytotoxic activity against human MDA-MB-468 cells assessed as inhibition of cell proliferation incubated for 72 hrs by MTT assay. The data set is classed as functional, cell-based. The conditions noted are these: MDA-MB-468, 72 h. In outline: as §1
In data set [9] the test system is MCF7. As to the kind of experiment: Cytotoxic activity against human MCF7 cells assessed as inhibition of cell proliferation incubated for 72 hrs by MTT assay. The data set is classed as functional, cell-based. The conditions noted are these: MCF7, 72 h. In outline: as §1
Data set [10] has as its system HT-29. The data set is described as follows: Cytotoxic activity against human HT-29 cells assessed as inhibition of cell proliferation incubated for 72 hrs by MTT assay. The data set is classed as functional, cell-based. The conditions noted are these: HT-29, 72 h. In outline: as §1
The nature of data set [11]: Cytotoxic activity against human HCT116 cells assessed as inhibition of cell proliferation incubated for 72 hrs by MTT assay. The data set is classed as functional, cell-based. The settings on record: HCT-116, 72 h. In outline: as §1
The nature of data set [12]: Cytotoxic activity against human HT1080 cells assessed as inhibition of cell proliferation incubated for 72 hrs by MTT assay. The data set is classed as functional, cell-based. The conditions noted are these: HT-1080, 72 h. Summed up:
as §1

pIC50: −log10 of the molar value. Activity calls are given as the source filed them. No cut-off for these calls is given here.

Consider `N[C@H]1C(O)O[C@H](CO)[C@@H](O)[C@@H]1O` (stereo partly drawn) [GLUCOSAMINE], for which the “growth inhibition (GI)” value in data set [1] is “inactive”. For the same molecule, in data set [2], the Activity entry is given as “Non-toxic”.

In general, pIC50 refers to −log10 of the IC50, conventionally taken in molar units. As to `C=C(CC)C(=O)c1ccc(OCC(=O)O)c(Cl)c1Cl` [ETHACRYNIC ACID], in data set [3], the “fold change (FC)” value is “<= 6”. In addition, the pIC50 in data set [4] was 4.35; in [5] it was 4.52; in data set [6] it was 4.50; in data set [7] it was 4.47; in data set [1] (MDA-MB-231, 72 h), 4.34; in data set [8] it was 4.09. Besides, the pIC50 was 4.54 in [9], 4.20 in data set [10], 4.52 in [11] and 4.26 in data set [12].

Values taken from ChEMBL document CHEMBL3797027, “Potent anti-proliferative actions of a non-diuretic glucosamine derivative of ethacrynic acid” (Bioorg Med Chem Lett, 2016).
